According to ChEMBL document CHEMBL3826914, “Selective photodepletion of malignant T cells in extracorporeal photopheresis with selenorhodamine photosensitizers” (Bioorg Med Chem, 2016):
Calls of active or inactive are those of the source. The calls are words filed in the database; no cut-off is given here.

Tested on: ABCB1
Experiment: Permeability from apical to basolateral side in dog MDCK2-MDR1 cells expressing ABCB1 at 5 uM after 30 mins in presence of compound 15 by LC-MS/MS analysis
Type: ADME, cell-based, Canis lupus familiaris, MDCK-II
Settings: MDCK-MDR1, with compound 15 (concentration not stated), read-out: permeability
Procedure, shortened: (§1)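 MDR1-transfected MDCKII cells (passage 16–42) were seeded at 50,000 cells cm^-2 on Transwell filters and used on day 6. Monolayers were rinsed in DPBS with 10^-2 M HEPES, pH 7.4, at 37 °C. They were preincubated 30 min in 4.3 mg/mL BSA/DPBSH with or without 5×10^-6 M P-gp inhibitor. 5 μM dye was added apically or basolaterally and samples taken after 1 h at 37 °C with nutation. Quantitation was by LC-MS/MS; P_passive is the mean of P_AB and P_BA under full inhibition. Mean ± SD.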

SMILES | Papp A→B at 0.5 h, 5 µM [×10⁻⁶ cm/s]
S=C(c1ccc(C2=c3cc4c5c(c3[Se]c3c2cc2c6c3CCCN6CCC2)CCC[N+]=5CCC4)s1)N1CCCCC1.[Cl-] | 0.051

Tested on: not listed separately
Experiment: Drug extrusion in human CD8 positive cells assessed as change in mean fluorescence intensity at 5 x 10^-8 M preincubated for 20 mins followed by growth in photosensitizer-free media for 30 mins by flow cytometric analysis relative to control
Type: cell-based
Settings: 0.5 h, 0.05 µM

SMILES | Activity [%]
S=C(c1ccc(C2=c3cc4c5c(c3[Se]c3c2cc2c6c3CCCN6CCC2)CCC[N+]=5CCC4)s1)N1CCCCC1.[Cl-] | 59.2

Tested on: ABCB1
Experiment: Permeability from apical to basolateral side in dog MDCK2-MDR1 cells expressing ABCB1 at 5 uM after 30 mins in absence of compound 15 by LC-MS/MS analysis
Type: ADME, cell-based, Canis lupus familiaris, MDCK-II
Settings: MDCK-MDR1, read-out: permeability
Procedure, shortened: as §1

SMILES | Papp A→B at 0.5 h, 5 µM [×10⁻⁶ cm/s]
S=C(c1ccc(C2=c3cc4c5c(c3[Se]c3c2cc2c6c3CCCN6CCC2)CCC[N+]=5CCC4)s1)N1CCCCC1.[Cl-] | 0.03

Tested on: not listed separately
Experiment: Drug extrusion in SEB-stimulated human CD25 positive cells assessed as mean fluorescence intensity at 5 x 10^-8 M preincubated for 20 mins followed by growth in photosensitizer-free media for 30 mins by flow cytometric analysis relative to control
Settings: 0.5 h, 0.05 µM

SMILES | Flu intensity [a.u.]
S=C(c1ccc(C2=c3cc4c5c(c3[Se]c3c2cc2c6c3CCCN6CCC2)CCC[N+]=5CCC4)s1)N1CCCCC1.[Cl-] | 69000

Tested on: ABCB1
Experiment: Permeability from basolateral to apical side in dog MDCK2-MDR1 cells expressing ABCB1 at 5 uM after 30 mins in presence of compound 15 by LC-MS/MS analysis
Type: ADME, cell-based, Canis lupus familiaris, MDCK-II
Settings: MDCK-MDR1, with compound 15 (concentration not stated), read-out: permeability
Procedure, shortened: as §1

SMILES | Papp B→A at 0.5 h, 5 µM [×10⁻⁶ cm/s]
S=C(c1ccc(C2=c3cc4c5c(c3[Se]c3c2cc2c6c3CCCN6CCC2)CCC[N+]=5CCC4)s1)N1CCCCC1.[Cl-] | 0.057

Tested on: ABCB1
Experiment: Permeability from basolateral to apical side in dog MDCK2-MDR1 cells expressing ABCB1 at 5 uM after 30 mins in absence of compound 15 by LC-MS/MS analysis
Type: ADME, cell-based, Canis lupus familiaris, MDCK-II
Settings: MDCK-MDR1, read-out: permeability
Procedure, shortened: as §1

SMILES | Papp B→A at 0.5 h, 5 µM [×10⁻⁶ cm/s]
S=C(c1ccc(C2=c3cc4c5c(c3[Se]c3c2cc2c6c3CCCN6CCC2)CCC[N+]=5CCC4)s1)N1CCCCC1.[Cl-] | 1.8

Tested on: not listed separately
Experiment: Drug uptake in SEB-stimulated human CD25 positive cells assessed as mean fluorescence intensity at 5 x 10^-8 M preincubated for 20 mins followed by growth in photosensitizer-free media for 30 mins by flow cytometric analysis relative to control
Settings: 0.5 h, 0.05 µM

SMILES | Flu intensity [a.u.]
S=C(c1ccc(C2=c3cc4c5c(c3[Se]c3c2cc2c6c3CCCN6CCC2)CCC[N+]=5CCC4)s1)N1CCCCC1.[Cl-] | 83300

Tested on: HuT78
Settings: human, hut78, 0.5 h, 0.075 µM

SMILES | Flu intensity [a.u.]
S=C(c1ccc(C2=c3cc4c5c(c3[Se]c3c2cc2c6c3CCCN6CCC2)CCC[N+]=5CCC4)s1)N1CCCCC1.[Cl-] | 81000

Tested on: not listed separately
Experiment: Drug extrusion in human CD3 positive cells assessed as change in mean fluorescence intensity at 5 x 10^-8 M preincubated for 20 mins followed by growth in photosensitizer-free media for 30 mins by flow cytometric analysis relative to control
Type: cell-based
Settings: 0.5 h, 0.05 µM

SMILES | Activity [%]
S=C(c1ccc(C2=c3cc4c5c(c3[Se]c3c2cc2c6c3CCCN6CCC2)CCC[N+]=5CCC4)s1)N1CCCCC1.[Cl-] | 33.1

Tested on: HuT78
Settings: human, hut78, 0.5 h, 0.075 µM
Remark: another data set of the same source

SMILES | Flu intensity [a.u.]
S=C(c1ccc(C2=c3cc4c5c(c3[Se]c3c2cc2c6c3CCCN6CCC2)CCC[N+]=5CCC4)s1)N1CCCCC1.[Cl-] | 66000

Tested on: not listed separately
Experiment: (§2) Phototoxicity human CD4 positive cells co-cultured with GFP expressing human HUT78 cells assessed as cell survival at 7.5 x 10^-8 M preincubated 20 mins in photosensitizer media followed by growth in photosensitizer-free media for 30 mins measured 18 hrs after exposure to 5 J/cm2 irradiation by FACS analysis
Type: cell-based
Settings: read-out: Survival
Procedure, shortened: (§3)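 Non-stimulated PBMCs from healthy donors (Ficoll-separated) were mixed 5:1 with GFP-transfected, sorted (>98%) HUT-78 cells. Cells took up 7.5×10^-8 M photosensitizer for 20 min, then spent 30 min in dye-free medium. They were exposed to 5 J cm^-2 light (600 nm LED) with rotation at 180 rpm. Survival was gated by FACS (GFP, CD3, CD4, CD8) 18 h later versus non-irradiated controls. Triplicate; mean ± SEM.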

SMILES | viability at 18 h, 0.075 µM [%]
S=C(c1ccc(C2=c3cc4c5c(c3[Se]c3c2cc2c6c3CCCN6CCC2)CCC[N+]=5CCC4)s1)N1CCCCC1.[Cl-] | 1.5

Tested on: not listed separately
Experiment: Drug uptake in human HUT78 cell mitochondria by MTG-based bright field microscopic analysis
Type: ADME
Settings: not given
Procedure, shortened: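 HUT-78 cells (5×10^5 in 0.5 mL medium) were incubated 15 min with 2×10^-7 M dye together with 5×10^-7 M MitoTracker Green. They were centrifuged and analysed by ImageStream imaging flow cytometry, with MTG excited at 488 nm (480–560 nm channel) and dye excited at 561 nm (642–745 nm channel). Colocalisation was given as the bright detail similarity score, mean ± SD over cells.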

SMILES | Drug uptake
S=C(c1ccc(C2=c3cc4c5c(c3[Se]c3c2cc2c6c3CCCN6CCC2)CCC[N+]=5CCC4)s1)N1CCCCC1.[Cl-] | Active

Tested on: HuT78
Experiment: Phototoxicity against human HUT78 cells assessed as reduction in cell viability preincubated for 1 hr in dark before exposure to 1 J/cm2 irradiation after 48 hrs by MTT assay
Type: functional, cell-based
Settings: not given
Procedure, shortened: (§4)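 HUT-78 cells in RPMI 1640 with 10% FBS, 1% HEPES and 1% penicillin-streptomycin were plated at 7.5×10^4 per well and grown 24 h. Dye was added to final 5×10^-8 to 5×10^-7 M, then 1 h in the dark. Plates were kept dark or irradiated with a 633 ± 2 nm dye laser at ~3.2 mW cm^-2 to 0.5, 1.0 or 2.0 J cm^-2. Medium was replaced, 48 h at 37 °C, then MTT read at 570 nm. Triplicate runs; EC50/LD50 by sigmoidal variable-slope fit.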

SMILES | Activity
S=C(c1ccc(C2=c3cc4c5c(c3[Se]c3c2cc2c6c3CCCN6CCC2)CCC[N+]=5CCC4)s1)N1CCCCC1.[Cl-] | Dose-dependent effect

Same assay, conditions: HuT78, light or radiation study

SMILES | EC50 [nM]
S=C(c1ccc(C2=c3cc4c5c(c3[Se]c3c2cc2c6c3CCCN6CCC2)CCC[N+]=5CCC4)s1)N1CCCCC1.[Cl-] | 35

Tested on: not listed separately
Experiment: Dark toxicity against human HUT78 cells assessed as reduction in cell viability preincubated for 1 hr in dark after 48 hrs by MTT assay
Type: cell-based
Settings: read-out: LD50
Procedure, shortened: as §4

SMILES | CC50 at 48 h [nM]
S=C(c1ccc(C2=c3cc4c5c(c3[Se]c3c2cc2c6c3CCCN6CCC2)CCC[N+]=5CCC4)s1)N1CCCCC1.[Cl-] | 1080

Tested on: HuT78
Experiment: Drug uptake in GFP expressing human HUT78 cells co-cultured with non-stimulated human PBMC cells assessed as change in mean fluorescence intensity at 7.5 x 10^-8 M after 20 mins followed by growth in photosensitizer-free media for 30 mins by flow cytometric analysis relative to control
Type: cell-based
Settings: hut78, 0.5 h, 0.075 µM

SMILES | Activity [%]
S=C(c1ccc(C2=c3cc4c5c(c3[Se]c3c2cc2c6c3CCCN6CCC2)CCC[N+]=5CCC4)s1)N1CCCCC1.[Cl-] | 28.1

Tested on: not listed separately
Experiment: Drug extrusion in human CD4 positive cells assessed as change in mean fluorescence intensity at 5 x 10^-8 M preincubated for 20 mins followed by growth in photosensitizer-free media for 30 mins by flow cytometric analysis relative to control
Type: cell-based
Settings: 0.5 h, 0.05 µM

SMILES | Activity [%]
S=C(c1ccc(C2=c3cc4c5c(c3[Se]c3c2cc2c6c3CCCN6CCC2)CCC[N+]=5CCC4)s1)N1CCCCC1.[Cl-] | 36.1

Tested on: not listed separately
Experiment: Drug extrusion in SEB-stimulated human CD25 negative cells assessed as mean fluorescence intensity at 5 x 10^-8 M preincubated for 20 mins followed by growth in photosensitizer-free media for 30 mins by flow cytometric analysis relative to control
Settings: 0.5 h, 0.05 µM

SMILES | Flu intensity [a.u.]
S=C(c1ccc(C2=c3cc4c5c(c3[Se]c3c2cc2c6c3CCCN6CCC2)CCC[N+]=5CCC4)s1)N1CCCCC1.[Cl-] | 16600

Tested on: HuT78
Experiment: as §2, with “in” for “human CD4 positive cells co-cultured with”, “HUT78 cells co-cultured with human PBMC” for “HUT78”
Type: functional
Settings: HuT78, light or radiation study, read-out: Survival
Procedure, shortened: as §3

SMILES | viability at 0.075 µM [%]
S=C(c1ccc(C2=c3cc4c5c(c3[Se]c3c2cc2c6c3CCCN6CCC2)CCC[N+]=5CCC4)s1)N1CCCCC1.[Cl-] | 0

Tested on: HuT78
Experiment: Phototoxicity against human HUT78 cells assessed as reduction in cell viability preincubated for 1 hr in dark at 5 x 10^-8M before exposure to 0.5 to 2 J/cm2 irradiation after 48 hrs by MTT assay
Type: functional, cell-based
Settings: not given
Procedure, shortened: as §4

SMILES | Activity
S=C(c1ccc(C2=c3cc4c5c(c3[Se]c3c2cc2c6c3CCCN6CCC2)CCC[N+]=5CCC4)s1)N1CCCCC1.[Cl-] | Active

Tested on: not listed separately
Experiment: as §2, with “CD3” for “CD4”
Type: cell-based
Settings: read-out: Survival
Procedure, shortened: as §3

SMILES | viability at 18 h, 0.075 µM [%]
S=C(c1ccc(C2=c3cc4c5c(c3[Se]c3c2cc2c6c3CCCN6CCC2)CCC[N+]=5CCC4)s1)N1CCCCC1.[Cl-] | 5.8

Tested on: not listed separately
Experiment: Drug extrusion in SEB-stimulated human CD25 negative cells assessed as change in mean fluorescence intensity at 5 x 10^-8 M preincubated for 20 mins followed by growth in photosensitizer-free media for 30 mins by flow cytometric analysis relative to control
Settings: 0.5 h, 0.05 µM

SMILES | Activity [%]
S=C(c1ccc(C2=c3cc4c5c(c3[Se]c3c2cc2c6c3CCCN6CCC2)CCC[N+]=5CCC4)s1)N1CCCCC1.[Cl-] | 35.2

Tested on: not listed separately
Experiment: as §2, with “CD8” for “CD4”
Type: cell-based
Settings: read-out: Survival
Procedure, shortened: as §3

SMILES | viability at 18 h, 0.075 µM [%]
S=C(c1ccc(C2=c3cc4c5c(c3[Se]c3c2cc2c6c3CCCN6CCC2)CCC[N+]=5CCC4)s1)N1CCCCC1.[Cl-] | 11.3

Tested on: not listed separately
Experiment: Drug extrusion in SEB-stimulated human CD25 positive cells assessed as change in mean fluorescence intensity at 5 x 10^-8 M preincubated for 20 mins followed by growth in photosensitizer-free media for 30 mins by flow cytometric analysis relative to control
Settings: 0.5 h, 0.05 µM

SMILES | Activity [%]
S=C(c1ccc(C2=c3cc4c5c(c3[Se]c3c2cc2c6c3CCCN6CCC2)CCC[N+]=5CCC4)s1)N1CCCCC1.[Cl-] | 16.8

Tested on: ABCB1
Experiment: Passive permeability in dog MDCK2-MDR1 cells expressing ABCB1 at 5 uM after 30 mins in presence of compound 15 by LC-MS/MS analysis
Type: ADME, cell-based, Canis lupus familiaris, MDCK-II
Settings: MDCK-MDR1, with compound 15 (concentration not stated), read-out: permeability
Procedure, shortened: as §1

SMILES | Papp at 0.5 h, 5 µM [×10⁻⁶ cm/s]
S=C(c1ccc(C2=c3cc4c5c(c3[Se]c3c2cc2c6c3CCCN6CCC2)CCC[N+]=5CCC4)s1)N1CCCCC1.[Cl-] | < 0.1

Tested on: not listed separately
Experiment: Drug uptake in SEB-stimulated human CD25 negative cells assessed as mean fluorescence intensity at 5 x 10^-8 M preincubated for 20 mins followed by growth in photosensitizer-free media for 30 mins by flow cytometric analysis relative to control
Settings: 0.5 h, 0.05 µM

SMILES | Flu intensity [a.u.]
S=C(c1ccc(C2=c3cc4c5c(c3[Se]c3c2cc2c6c3CCCN6CCC2)CCC[N+]=5CCC4)s1)N1CCCCC1.[Cl-] | 25500
